The results in this text go back to ChEMBL document CHEMBL1137729, “Synthesis, evaluation and 3D QSAR analysis of novel estradiol-RGD octapeptide conjugates with oral anti-osteoporosis activity” (Eur J Med Chem, 2009).

Series [1] is described as follows: Stability in presence of pepsin at 37 degC after 90 mins. The series is classed as ADME. The settings on record: isolated protein, 1.5 h.
Series [2] has as its system Mus musculus. The series is described as follows: Toxicity in ovariectomized ICR mouse assessed as lung weight at 110.3 nmol/kg, po treated for 4 weeks measured after 1 day of last treatment. Type of series: organism-based. The conditions noted are these: in vivo, 24 h. The method, boiled down:
(§1)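 OVX mice dosed orally once daily with 110.3 nmol/kg in 0.5% carboxymethylcellulose for 4 weeks. The day after the last dose, mice were anesthetized with pentobarbital (40.0 mg/kg ip) and killed; uteri, lungs, livers and spleens were removed and weighed directly and their morphology noted.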

Series [3] deals with Mus musculus. The series is described as follows: Toxicity in osteoporotic female mouse at 0.11 umol/kg, po. The series is classed as organism-based. The conditions noted are these: in vivo.
The subject of series [4] is Mus musculus. As to the kind of experiment: Toxicity in ovariectomized ICR mouse assessed as effect on uterine weight at 110.3 nmol/kg, po treated for 4 weeks measured after 1 day of last treatment. The series is classed as organism-based. The conditions noted are these: in vivo, 24 h. In short, it runs like this:
as §1

Series [5] has as its system Mus musculus. The series is described as follows: Toxicity in ovariectomized ICR mouse assessed as liver weight at 110.3 nmol/kg, po treated for 4 weeks measured after 1 day of last treatment. The series is classed as organism-based. The conditions noted are these: in vivo, 24 h. The method, boiled down: as §1
The test system of series [6] is Mus musculus. The series is described as follows: Toxicity in ovariectomized ICR mouse assessed as kidney weight at 110.3 nmol/kg, po treated for 4 weeks measured after 1 day of last treatment. The series is classed as organism-based. The conditions noted are these: in vivo, 24 h.
Series [7] has as its system Mus musculus. The series is described as follows: Toxicity in ovariectomized ICR mouse assessed as effect on tail bleeding time at 110.3 nmol/kg, po treated for 4 weeks measured after 90 mins of last treatment. The series is classed as organism-based. The settings on record: in vivo, 1.5 h. The method, boiled down:
(§2)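 OVX mice received 110.3 nmol/kg orally in 0.5% carboxymethylcellulose daily for 4 weeks. At 30 and 90 min after the last dose, a 2 mm tail cut was made with the mouse in a tube holder; blood was blotted every 30 s until bleeding stopped, and the time was recorded as bleeding time.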

Series [8] concerns Mus musculus. As to the kind of experiment: Toxicity in ovariectomized ICR mouse assessed as effect on tail bleeding time at 110.3 nmol/kg, po treated for 4 weeks measured after 30 mins of last treatment. Type of series: organism-based. The conditions noted are these: in vivo, 0.5 h. In short, it runs like this: as §2
The test system of series [9] is Mus musculus. The series is described as follows: Antiosteoporosis activity in ovariectomized ICR mouse assessed as phosphorous level in serum at 110.3 nmol/kg, po treated for 4 weeks measured after 1 day of last treatment by molybdenum blue method. Type of series: functional. In short, it runs like this:
(§3)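 Ovariectomized female mice dosed orally with 110.3 nmol/kg in 0.5% carboxymethylcellulose once daily for 4 weeks, starting day 5 after surgery. Blood taken from the orbit the day after the last dose, stood 30 min, centrifuged 3000g for 20 min, serum stored at −20 °C. Calcium read by o-methylphenolphthalein complexone; phosphorus by molybdenum blue.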

Series [10] relates to Mus musculus. As to the kind of experiment: Antiosteoporosis activity in ovariectomized ICR mouse assessed as length of femur at 110.3 nmol/kg, po treated for 4 weeks measured after 1 day of last treatment. The series is classed as functional. In short, it runs like this: (§4)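 Female mice, ovariectomized (sham: laparotomy only); from day 5 post-surgery dosed orally once daily with 110.3 nmol/kg in 0.2 ml 0.5% carboxymethylcellulose for 4 weeks (vehicle to OVX/sham). Left femur taken the day after the last dose, cleaned of muscle, length measured, defatted in chloroform–methanol (2:1, 2×3 h), dried 120 °C 6 h and weighed, ashed 800 °C 8 h and weighed. Mineral content = ash/dry weight; femur ash dissolved in 6 N HCl, diluted, calcium by o-methylphenolphthalein complexone. n = 12.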

In series [11] the test system is Mus musculus. The series is described as follows: Antiosteoporosis activity in osteoporotic female mouse at 0.11 umol/kg, po. The series is classed as functional, organism-based. The method, boiled down: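 Dose-finding pre-treatment: series of oral doses given to osteoporotic female mice; ex vivo anti-osteoporosis activity assessed to assign a general dose for all later experiments.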

Series [12] has as its system Mus musculus. The series is described as follows: Toxicity in ovariectomized ICR mouse assessed as spleen weight at 110.3 nmol/kg, po treated for 4 weeks measured after 1 day of last treatment. The series is classed as organism-based. The settings on record: in vivo, 24 h. In short, it runs like this: as §1
Series [13] concerns Mus musculus. As to the kind of experiment: Antiosteoporosis activity in ovariectomized ICR mouse assessed as weight of femur ash at 110.3 nmol/kg, po treated for 4 weeks measured after 1 day of last treatment. The series is classed as functional. In short, it runs like this:
as §4

The subject of series [14] is Mus musculus. As to the kind of experiment: Antiosteoporosis activity in ovariectomized ICR mouse assessed as calcium content in femur at 110.3 nmol/kg, po treated for 4 weeks measured after 1 day of last treatment by o-methyl-phenolphthalein. Type of series: functional. In short, it runs like this:
as §4

Series [15] has as its system Mus musculus. The series is described as follows: Antiosteoporosis activity in ovariectomized ICR mouse assessed as weight of dry femur at 110.3 nmol/kg, po treated for 4 weeks measured after 1 day of last treatment. The series is classed as functional. In short, it runs like this:
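Left femur taken the day after the last dose, cleaned of muscle, length measured, defatted in chloroform–methanol (2:1, 2×3 h), dried 120 °C 6 h and weighed, ashed 800 °C 8 h and weighed. Mineral content = ash/dry weight; femur ash dissolved in 6 N HCl, diluted, calcium by o-methylphenolphthalein complexone. n = 12.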

Series [16] relates to Mus musculus. The series is described as follows: Antiosteoporosis activity in ovariectomized ICR mouse assessed as calcium level in serum at 110.3 nmol/kg, po treated for 4 weeks measured after 1 day of last treatment by o-methyl-phenolphthalein method. The series is classed as functional. The method, boiled down:
as §3

Series [17] has as its system Mus musculus. As to the kind of experiment: Antiosteoporosis activity in ovariectomized ICR mouse assessed as mineral content in femur at 110.3 nmol/kg, po treated for 4 weeks measured after 1 day of last treatment. The series is classed as functional. In short, it runs like this:
as §4

Series [18] has as its system Mus musculus. As to the kind of experiment: Antiosteoporosis activity in ovariectomized ICR mouse assessed as phosphorous content in femur at 110.3 nmol/kg, po treated for 4 weeks measured after 1 day of last treatment by molybdenum blue method. The series is classed as functional.
The subject of series [19] is Mus musculus. The series is described as follows: Antiosteoporosis activity in osteoporotic female mouse at 4 umol/kg, po. Type of series: functional, organism-based.
The species entered for series [20] is Mus musculus. The series is described as follows: Inhibition of ADP-induced platelet aggregation in osteoporotic female mouse by ex vivo platelet aggregation assay. The series is classed as functional, organism-based.
Series [21] is filed under the species Mus musculus. The series is described as follows: Inhibition of PAF-induced platelet aggregation in osteoporotic female mouse by ex vivo platelet aggregation assay. Type of series: functional, organism-based.
Series [22] can be described thus: Stability in presence of pepsin at 37 degC after 4 hrs. Type of series: ADME. The settings on record: isolated protein.

The source made the active and inactive calls. The rule behind the calls is not given here. Residues, ends and D or L forms follow the SMILES beside them. *: point of attachment. Succinyl(O17-estradiol) = C[C@]12CC[C@@H]3c4ccc(O)cc4CC[C@H]3[C@@H]1CC[C@@H]2OC(=O)CCC(=O)*

In the case of `N=C(N)NCCC[C@H](N)C(=O)NCC(=O)N[C@@H](CC(=O)O)C(=O)N[C@@H](Cc1ccccc1)C(=O)O` (H-RGDF-OH), the Stability entry in [1] is given as “Unstable”.
Turning to `C[C@]12CC[C@@H]3c4ccc(O)cc4CC[C@H]3[C@@H]1CC[C@@H]2OC(=O)CCC(=O)N[C@@H](CCCNC(=N)N)C(=O)NCC(=O)N[C@@H](CC(=O)O)C(=O)N[C@@H](Cc1ccccc1)C(=O)N[C@@H](CCCNC(=N)N)C(=O)NCC(=O)N[C@@H](CC(=O)O)C(=O)N[C@@H](Cc1ccccc1)C(=O)O` ({Succinyl(O17-estradiol)}-RGDFRGDF-OH), the Activity is recorded as 0.109 g in the series on Mus musculus [2]; “Non-toxic” in the series on Mus musculus [3]; 0.06 g with Mus musculus [4]; 1.266 g in the series with Mus musculus [5]; 0.16 g in the series with Mus musculus [6]; 3.01 mM in the series on Mus musculus [9]. Moreover, the Activity in the series with Mus musculus [10] was 1.64 cm; with Mus musculus [12], 0.135 g; with Mus musculus [13] it was 36.87 mg; in the series on Mus musculus [14] it was 64.36%; in the series with Mus musculus [15], 56.6 mg; with Mus musculus [16], 3.01 mM. Also, the Activity with Mus musculus [17] turned out to be 0.625%; in the series with Mus musculus [18], 21.56%. Also, the values for the Time with Mus musculus [7] and in the series on Mus musculus [8] were 571 s and 584 s, respectively. The result with Mus musculus [11] was Active.
Take `C[C@]12CC[C@@H]3c4ccc(O)cc4CC[C@H]3[C@@H]1CC[C@@H]2OC(=O)CCC(=O)N[C@@H](CCCNC(=N)N)C(=O)NCC(=O)N[C@@H](CC(=O)O)C(=O)N[C@@H](CO)C(=O)N[C@@H](CCCNC(=N)N)C(=O)NCC(=O)N[C@@H](CC(=O)O)C(=O)N[C@@H](CO)C(=O)O` ({Succinyl(O17-estradiol)}-RGDSRGDS-OH): the Activity with Mus musculus [2] came to 0.116 g; in the series on Mus musculus [4] it was 0.065 g; in the series on Mus musculus [5] it was 1.479 g; in the series with Mus musculus [6], 0.174 g; with Mus musculus [9], 2.6 mM; in the series on Mus musculus [10], 1.665 cm. The Activity is 0.149 g in the series on Mus musculus [12]; 36.48 mg in the series on Mus musculus [13]; 65.16% in the series with Mus musculus [14]; 56.41 mg in the series on Mus musculus [15]; 3 mM in the series on Mus musculus [16]; 0.625% in the series on Mus musculus [17]. Moreover, the Activity in the series with Mus musculus [18] was found to be 21.4%. The Time was 556 s with Mus musculus [7] and 562 s in the series with Mus musculus [8].
Take `CC(C)[C@H](NC(=O)[C@H](CC(=O)O)NC(=O)CNC(=O)[C@H](CCCNC(=N)N)NC(=O)CCC(=O)O[C@H]1CC[C@H]2[C@@H]3CCc4cc(O)ccc4[C@H]3CC[C@]12C)C(=O)O` ({Succinyl(O17-estradiol)}-RGDV-OH): the Activity with Mus musculus [2] is 0.125 g; with Mus musculus [4], 0.064 g; in the series with Mus musculus [5] it was 1.55 g; in the series on Mus musculus [6] it was 0.178 g; in the series with Mus musculus [9], 3.04 mM; in the series with Mus musculus [10], 1.672 cm. Moreover, the Activity in the series on Mus musculus [12] was 0.149 g; in the series with Mus musculus [13], 33.7 mg; in the series on Mus musculus [14], 57.49%; in the series on Mus musculus [15], 54.01 mg; with Mus musculus [16] it was 3.26 mM; with Mus musculus [17], 0.612%. Also, the Activity in the series with Mus musculus [18] amounted to 20.14%. The figures for the Time with Mus musculus [7] and in the series on Mus musculus [8] were 560 s and 551 s, respectively.
H-RGDFRGDF-OH: the outcome in the series on Mus musculus [19] was inactive. Also, the IC50 in the series filed under Mus musculus [20] turned out to be 0.31 µmol/kg; in the series listed under Mus musculus [21], 0.26 µmol/kg. Also, in series [22], the Stability result was “Stable”.
